Data set [1] can be described thus: Antiproliferative activity against human HCT116 cells […] by MTT assay. It is filed as functional, cell-based. The conditions noted are these: HCT-116. Background: Tetrazolium assays rely on reduction of a dye to a coloured formazan, in cell work by metabolically active cells.
A short description of data set [2]: Antiproliferative activity against human U87MG cells after 72 hrs by MTT assay. It is filed as functional, cell-based, U-87MG ATCC. The conditions noted are these: U-87 MG. In a few lines:
(§1)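 Cells kept as monolayers in DMEM with 10% FBS, 5% CO2, 37 °C. Seeded at 3000-5000 cells/well, grown 24 h before dosing. Treated with 100.0, 10.0, 1.0, 0.1 and 0.01 μM of compound for 48 h. MTT (5 mg/ml in medium) added for 4 h, formazan pelleted, dissolved in DMSO, OD read at 490 nm. IC50 derived from inhibition ratios. Three separate experiments, each in triplicate.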

The test system of data set [3] is A549. The data set is described as follows: Antiproliferative activity against human A549 cells after 72 hrs by MTT assay. In kind it is functional, cell-based. As to conditions: A549, 72 h. In a few lines: as §1
The subject of data set [4] is MCF7. The data set is described as follows: Antiproliferative activity against human MCF7 cells […] by MTT assay. In kind it is functional, cell-based.
The nature of data set [5]: Antitumor activity against human HCT116 cells xenografted in BALB/C mouse assessed as reduction in tumor volume at 10 mg/kg, po dosed once daily for 14 days. In kind it is functional. The conditions noted are these: HCT-116, 336 h. In a few lines: (§2)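 Male BALB/C nude mice (SPF, 18-20 g) received 3×10^6 HCT-116 cells subcutaneously in the flank. At 100 mm³ tumours, animals were randomised (8 controls, 5 per drug group). Compound given orally in NMP/PEG300 (1:9) once daily for 14 days; controls got vehicle. Tumour volume (length × width × width/2) recorded every 3-4 days. Sacrifice on day 26, inhibition ratios from tumour volume and weight. Mean ± standard error.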

Data set [6] relates to Mus musculus. The data set is described as follows: Toxicity in human HCT116 cells xenografted BALB/C mouse assessed as weight loss at 10 to 30 mg/kg, po dosed once daily for 14 days. It is filed as organism-based, HCT-116. On the set-up: dose 10-30 mg/kg, route oral. The conditions noted are these: in vivo, 336 h. The procedure, abridged: (§3)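 Male BALB/C nude mice (18-20 g) carried subcutaneous flank HCT-116 xenografts (3×10^6 cells), randomised at 100 mm³. Compound dosed orally in NMP/PEG300 (1:9) once daily for 14 days; controls got vehicle alone. Body weight recorded every 3-4 days until sacrifice on day 26.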
In general terms: In xenograft studies the graft and the host belong to different species.

A short description of data set [7]: Antitumor activity against human HCT116 cells xenografted in BALB/C mouse assessed as reduction in tumor volume at 30 mg/kg, po dosed once daily for 14 days. It is filed as functional. As to conditions: HCT-116, 336 h. In a few lines: as §2
Data set [8] relates to HCT-116. The data set is described as follows: Inhibition of PI3K/Akt signalling in human HCT116 cells assessed as reduction in AKT Ser473 phosphorylation at 1 uM after 1 hr by Western blot method. It is filed as cell-based. The procedure, abridged:
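HCT-116 cells seeded at 1×10^6/well in DMEM with 10% FBS and grown 16 h at 37 °C. Exposed to compound or DMSO for 1 h at 37 °C, then lysed in ice-cold buffer and clarified at 12000 rpm, 20 min, 4 °C. Protein measured by BCA and run on SDS-PAGE. Immunoblotted for AKT, p-Ser473 AKT and β-actin, with chemiluminescent detection and densitometry. Three independent experiments, each in duplicate.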
In general terms: In western blotting, separated proteins are transferred to a membrane and probed.

Data set [9] relates to Mus musculus. The data set is described as follows: Toxicity in human HCT116 cells xenografted BALB/C mouse assessed as weight loss at 30 mg/kg, po dosed once daily for 14 days. It is filed as organism-based, HCT-116. The arrangement: dose 30 mg/kg, route oral. The conditions noted are these: in vivo, 336 h. In a few lines: as §3

pIC50: −log10 of the molar value. Calls of active or inactive are those of the source. The calls are words filed in the database; no cut-off is given here.

As a reminder, the pIC50 is the IC50 on a negative log10 scale, so that one unit is a factor of ten. High values mean a small IC50, low ones a large IC50. In [1], `COc1c(NS(=O)(=O)c2ccc(F)cc2)cc(-c2ccn3nc(NC(C)=O)nc3c2)cc1C(N)=O` had a pIC50 of 4.49.

In data set [1], `COc1c(NS(=O)(=O)c2ccc(F)cc2)cc(-c2ccc3nc(NC(C)=O)nn3c2)cc1C(N)=O` had a pIC50 of 4.60.

`COc1c(NS(=O)(=O)c2ccc(F)cc2)cc(-c2ccc3nc(NC4CC4)sc3n2)cc1C(N)=O`: the pIC50 is 4.38 in data set [2], 4.52 in data set [3], 4.48 in data set [4] and 4.45 in [1].

By inhibition in vivo is commonly meant the percentage by which the read-out fell short of the control. For the compound `COc1c(NS(=O)(=O)c2ccc(F)cc2)cc(-c2ccc3nc(NC(C)=O)sc3c2)cc1C(N)=O`, the negative logarithm of the IC50 (pIC50) in data set [2] is 5.32; in [3], 5.77; in data set [4], 6.30; in data set [1] it was 5.71. Also, the inhibition in vivo at 10 mg/kg in data set [5] is 40.1%. In addition, the Activity result in data set [6] is “Non-toxic”. The inhibition in vivo at 30 mg/kg in data set [7] worked out at 46.9%. The inhibition entry in [8] is “Active”.

In the case of `Cn1c(=O)n(-c2ccc(C(C)(C)C#N)cc2)c2c3cc(-c4cnc5ccccc5c4)ccc3ncc21` [DACTOLISIB], the pIC50 in data set [2] was 5.63; in data set [3], 7.00; in data set [4] it was 6.26; in data set [1] it was 6.49. The Activity entry in [9] was “Toxic”. For the same compound, in data set [7], the inhibition in vivo at 30 mg/kg was determined as 24.2%. The inhibition result in data set [8] was “Active”.

`COc1c(NS(=O)(=O)c2ccc(F)cc2)cc(-c2ccn3nc(NC(=O)C4CC4)nc3c2)cc1C(N)=O` had a pIC50 in data set [1] below 4.30.

`COc1c(NS(=O)(=O)C2CC2)cc(-c2ccc3nc(NC(C)=O)nn3c2)cc1C(N)=O` had a negative logarithm of the IC50 (pIC50) in data set [1] of 4.44.

As to `COc1c(NS(=O)(=O)c2ccc(F)cc2)cc(-c2ccn3nc(N)nc3c2)cc1C(N)=O`, the pIC50 in data set [1] is below 4.30.

In the case of `COc1c(NS(=O)(=O)c2ccc(C)cc2)cc(-c2ccc3nc(NC(C)=O)nn3c2)cc1C(N)=O`, the negative logarithm of the IC50 (pIC50) in [1] was 4.56.

Compound `COc1c(NS(=O)(=O)c2ccc(Cl)cc2)cc(-c2ccc3nc(NC(C)=O)nn3c2)cc1C(N)=O` had a pIC50 in data set [1] of 4.50.

`NC(=O)c1cc(NS(=O)(=O)c2ccc(F)cc2)cc(-c2ccc3nc(NC(=O)C4CC4)sc3c2)c1`: in [1], the negative logarithm of the IC50 (pIC50) was below 4.30.

With `COc1c(NS(=O)(=O)c2ccc(F)cc2)cc(-c2ccc3nc(NC4CC4)sc3c2)cc1C(N)=O`, in data set [1], the negative-log IC50 (pIC50) was below 4.30.

For `COc1c(NS(=O)(=O)C2CC2)cc(-c2ccc3nc(NC(=O)C4CC4)sc3c2)cc1C(N)=O`, the pIC50 is 5.09 in [2], 4.33 in data set [3] and 4.84 in data set [1].

Turning to `COc1c(NS(=O)(=O)c2ccc(F)cc2)cc(-c2ccc3nc(NC(C)=O)sc3n2)cc1C(N)=O`, the negative-log IC50 (pIC50) in data set [2] was 4.66; in data set [3], 5.37; in data set [4] it was 4.90; in data set [1] it was 5.37.

Turning to `NC(=O)c1cc(-c2ccc3nc(NC(=O)C4CC4)sc3c2)cc(NS(=O)(=O)c2ccc(F)cc2)c1Cl`, the pIC50 in data set [2] was 4.75; in data set [3], below 4.30; in data set [4], below 4.30; in [1] it was 4.94.

In the case of `CCOC(=O)CNc1nc2ccc(-c3cc(NS(=O)(=O)c4ccc(F)cc4)c(OC)c(C(N)=O)c3)cc2s1`, in [1], the pIC50 was below 4.30.

Compound `COc1c(NS(=O)(=O)c2ccc(F)cc2)cc(-c2ccc3nc(NC(=O)C4CC4)nn3c2)cc1C(N)=O` had a negative logarithm of the IC50 (pIC50) in data set [1] of 4.36.

Compound `CC(=O)Nc1nc2ccc(-c3cc(NS(=O)(=O)c4ccc(F)cc4)c(Cl)c(C(N)=O)c3)cn2n1` had a pIC50 in data set [1] below 4.30.

For the compound `CC(=O)Nc1nc2ccc(-c3cnc(Cl)c(NS(=O)(=O)c4ccc(F)cc4)c3)cc2s1`, the pIC50 in data set [2] was 5.55; in data set [3], 6.70; in [4], 6.28; in data set [1], 6.29.

Consider `COc1c(NS(=O)(=O)c2ccc(F)cc2)cc(-c2ccc3nc(NC(=O)C4CC4)sc3n2)cc1C(N)=O`, for which the negative logarithm of the IC50 (pIC50) is 4.69 in data set [2], 5.09 in [3], 4.66 in data set [4] and 5.60 in data set [1].

In the case of `COc1c(NS(=O)(=O)c2ccc(F)cc2)cc(-c2ccc3nc(NC(=O)C4CC4)sc3c2)cc1C(N)=O`, the pIC50 in data set [2] was 5.54; in data set [3], 5.20; in data set [4] it was 5.80; in data set [1], 5.70.
